# According to ChEMBL document CHEMBL2057112, “Enamino-oxindole HIV protease inhibitors” (Bioorg Med Chem Lett, 2012):
# Legend:
# [1] = Inhibition of Human immunodeficiency virus protease M10 mutant expressed in Escherichia coli using ArgGlu(EDANS)SerGlnAsnTyrProIleValGlnLys(DABCYL)Arg as substrate preincubated with compound for 0.5 to 1 min measured by fluorometric analysis at pH 6.5
# [2] = tested on: Human immunodeficiency virus 1; experiment: Antiviral activity against Human immunodeficiency virus 1 HXB2 expressing protease M8 mutant infected in human MT4 cells after 5 days by MTT assay; assay type: functional, organism-based; conditions: Human immunodeficiency virus 1, HXB2, MT4, 120 h
# [3] = tested on: Human immunodeficiency virus 1; experiment: Antiviral activity against Human immunodeficiency virus 1 HXB2 expressing protease M5 mutant infected in human MT4 cells after 5 days by MTT assay; assay type: functional, organism-based; conditions: Human immunodeficiency virus 1, HXB2, MT4, 120 h
# Summary of the method: (§1)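 MT-4 cells (AIDS Research and Reference Reagent Program) exposed to 50% tissue culture infective doses (TCID₅₀) of virus with various concentrations of test compound for 5 days. MTT solution then added and absorbance measured. Mutant strains carry 10–17 resistance mutations with phenotypic resistance to marketed PIs; all include I84V except M7. IC₅₀ reported.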
# [4] = tested on: Human immunodeficiency virus 1; experiment: Antiviral activity against Human immunodeficiency virus 1 HXB2 expressing protease M10 mutant infected in human MT4 cells after 5 days by MTT assay; assay type: functional, organism-based; conditions: Human immunodeficiency virus 1, HXB2, MT4, 120 h
# [5] = tested on: Human immunodeficiency virus 1; experiment: Antiviral activity against Human immunodeficiency virus 1 HXB2 expressing protease M3 mutant infected in human MT4 cells after 5 days by MTT assay; assay type: functional, organism-based; conditions: Human immunodeficiency virus 1, HXB2, MT4, 120 h; summary of the method: as §1
# [6] = tested on: Human immunodeficiency virus 1; experiment: Antiviral activity against Human immunodeficiency virus 1 HXB2 expressing protease M6 mutant infected in human MT4 cells after 5 days by MTT assay; assay type: functional, organism-based; conditions: Human immunodeficiency virus 1, HXB2, MT4, 120 h; summary of the method: as §1
# [7] = tested on: Human immunodeficiency virus 1; experiment: Antiviral activity against Human immunodeficiency virus 1 HXB2 expressing protease M4 mutant infected in human MT4 cells after 5 days by MTT assay; assay type: functional, organism-based; conditions: Human immunodeficiency virus 1, HXB2, MT4, 120 h; summary of the method: as §1
# [8] = tested on: Human immunodeficiency virus 1; experiment: Antiviral activity against Human immunodeficiency virus 1 HXB2 expressing protease M7 mutant infected in human MT4 cells after 5 days by MTT assay; assay type: functional, organism-based; conditions: Human immunodeficiency virus 1, HXB2, MT4, 120 h; summary of the method: as §1
# [9] = Inhibition of wild type Human immunodeficiency virus protease expressed in Escherichia coli using ArgGlu(EDANS)SerGlnAsnTyrProIleValGlnLys(DABCYL)Arg as substrate preincubated with compound for 0.5 to 1 min measured by fluorometric analysis at pH 6.5
# [10] = Inhibition of Human immunodeficiency virus protease M9 mutant expressed in Escherichia coli using ArgGlu(EDANS)SerGlnAsnTyrProIleValGlnLys(DABCYL)Arg as substrate preincubated with compound for 0.5 to 1 min measured by fluorometric analysis at pH 6.5
# [11] = tested on: Human immunodeficiency virus 1; experiment: Antiviral activity against Human immunodeficiency virus 1 HXB2 expressing wild type protease infected in human MT4 cells after 5 days by MTT assay; assay type: functional, organism-based; conditions: Human immunodeficiency virus 1, HXB2, MT4, 120 h
# [12] = tested on: Human immunodeficiency virus 1; experiment: Antiviral activity against Human immunodeficiency virus 1 HXB2 expressing protease M9 mutant infected in human MT4 cells after 5 days by MTT assay; assay type: functional, organism-based; conditions: Human immunodeficiency virus 1, HXB2, MT4, 120 h
# [13] = Inhibition of Human immunodeficiency virus protease M8 mutant expressed in Escherichia coli using ArgGlu(EDANS)SerGlnAsnTyrProIleValGlnLys(DABCYL)Arg as substrate preincubated with compound for 0.5 to 1 min measured by fluorometric analysis at pH 6.5
structure (smiles),measurement,setting,value
CC(C)CNC=C1C(=O)Nc2ccc(S(=O)(=O)N(CC(C)C)C[C@@H](O)[C@H](Cc3ccccc3)NC(=O)O[C@H]3CO[C@H]4OCC[C@H]43)cc21 (mixture of isomers),Ki,[1],< 1 nM
same,IC50,[2],16 nM
same,IC50,[3],9 nM
same,IC50,[4],33 nM
same,IC50,[5],8 nM
same,IC50,[6],9 nM
same,IC50,[7],15 nM
same,IC50,[8],2.1 nM
same,Ki,[9],< 0.1 nM
same,Ki,[10],< 0.3 nM
same,IC50,[11],7.5 nM
same,IC50,[12],9.5 nM
CC(N)=C1C(=O)Nc2ccc(S(=O)(=O)N(CC(C)C)C[C@@H](O)[C@H](Cc3ccccc3)NC(=O)O[C@H]3CO[C@H]4OCC[C@H]43)cc21 (mixture of isomers),Ki,[1],< 1 nM
same,IC50,[2],70 nM
same,IC50,[3],75 nM
same,IC50,[4],60 nM
same,IC50,[5],70 nM
same,IC50,[6],65 nM
same,IC50,[7],70 nM
same,IC50,[8],30 nM
same,Ki,[9],< 0.1 nM
same,Ki,[10],< 0.3 nM
same,IC50,[11],64 nM
same,IC50,[12],60 nM
CC(C)CN(C[C@@H](O)[C@H](Cc1ccccc1)NC(=O)O[C@H]1CO[C@H]2OCC[C@H]21)S(=O)(=O)c1ccc2c(c1)C(=CNC1CCC1)C(=O)N2 (mixture of isomers),Ki,[1],1.2 nM
same,IC50,[2],30 nM
same,IC50,[3],33 nM
same,IC50,[4],115 nM
same,IC50,[5],31 nM
same,IC50,[6],32 nM
same,IC50,[7],36 nM
same,IC50,[8],7 nM
same,Ki,[9],< 0.1 nM
same,Ki,[10],< 0.3 nM
same,IC50,[11],17 nM
same,IC50,[12],31 nM
CC(C)CN(C[C@@H](O)[C@H](Cc1ccccc1)NC(=O)O[C@H]1CO[C@H]2OCC[C@H]21)S(=O)(=O)c1ccc2c(c1)CCN2,Ki,[1],10 nM
same,IC50,[2],107 nM
same,IC50,[3],120 nM
same,IC50,[4],1700 nM
same,Ki,[13],0.63 nM
same,IC50,[5],80 nM
same,IC50,[6],30 nM
same,IC50,[7],175 nM
same,IC50,[8],7.5 nM
same,Ki,[9],0.12 nM
same,Ki,[10],1.5 nM
same,IC50,[11],3.9 nM
same,IC50,[12],190 nM
CC(C)CN(C[C@@H](O)[C@H](Cc1ccccc1)NC(=O)O[C@H]1CO[C@H]2OCC[C@H]21)S(=O)(=O)c1ccc(N)cc1,Ki,[1],1 nM
same,IC50,[2],16 nM
same,IC50,[3],22 nM
same,IC50,[4],130 nM
same,Ki,[13],0.25 nM
same,IC50,[5],11 nM
same,IC50,[6],10 nM
same,IC50,[7],30 nM
same,IC50,[8],3.2 nM
same,Ki,[9],< 0.1 nM
same,Ki,[10],< 0.3 nM
same,IC50,[11],3 nM
same,IC50,[12],25 nM
CNC(C)=C1C(=O)Nc2ccc(S(=O)(=O)N(CC(C)C)C[C@@H](O)[C@H](Cc3ccccc3)NC(=O)O[C@H]3CO[C@H]4OCC[C@H]43)cc21 (mixture of isomers),Ki,[1],< 1 nM
same,IC50,[2],29 nM
same,IC50,[3],18 nM
same,IC50,[4],56 nM
same,IC50,[5],12 nM
same,IC50,[6],20 nM
same,IC50,[7],16 nM
same,IC50,[8],5 nM
same,Ki,[9],< 0.1 nM
same,Ki,[10],< 0.3 nM
same,IC50,[11],10 nM
same,IC50,[12],17 nM
CC(C)CN(C[C@@H](O)[C@H](Cc1ccccc1)NC(=O)O[C@H]1CO[C@H]2OCC[C@H]21)S(=O)(=O)c1ccc2c(c1)C(=CNCC(C)(C)C)C(=O)N2 (mixture of isomers),Ki,[1],< 1 nM
same,IC50,[2],13 nM
same,IC50,[3],7 nM
same,IC50,[4],27 nM
same,IC50,[5],8 nM
same,IC50,[6],6 nM
same,IC50,[7],8.8 nM
same,IC50,[8],1.5 nM
same,Ki,[9],< 0.1 nM
same,Ki,[10],< 0.3 nM
same,IC50,[11],4.5 nM
same,IC50,[12],9.5 nM
CCCCNC=C1C(=O)Nc2ccc(S(=O)(=O)N(CC(C)C)C[C@@H](O)[C@H](Cc3ccccc3)NC(=O)O[C@H]3CO[C@H]4OCC[C@H]43)cc21 (mixture of isomers),Ki,[1],< 1 nM
same,IC50,[2],25 nM
same,IC50,[3],18 nM
same,IC50,[4],40 nM
same,IC50,[5],15 nM
same,IC50,[6],32 nM
same,IC50,[7],28 nM
same,IC50,[8],5 nM
same,Ki,[9],< 0.1 nM
same,Ki,[10],< 0.3 nM
same,IC50,[11],13 nM
same,IC50,[12],11 nM
COC(=O)N[C@H](C(=O)N[C@@H](Cc1ccccc1)[C@@H](O)CN(Cc1ccc(-c2ccccn2)cc1)NC(=O)[C@@H](NC(=O)OC)C(C)(C)C)C(C)(C)C [ATAZANAVIR],Ki,[1],171 nM
same,IC50,[2],750 nM
same,IC50,[3],280 nM
same,IC50,[4],3300 nM
same,Ki,[13],2.8 nM
same,IC50,[5],350 nM
same,IC50,[6],430 nM
same,IC50,[7],600 nM
same,IC50,[8],105 nM
same,Ki,[9],< 0.1 nM
same,Ki,[10],84 nM
same,IC50,[11],3.5 nM
same,IC50,[12],2500 nM
CC(C)CN(C[C@@H](O)[C@H](Cc1ccccc1)NC(=O)O[C@H]1CO[C@H]2OCC[C@H]21)S(=O)(=O)c1ccc2c(c1)C(=CNCCC(C)(C)C)C(=O)N2 (mixture of isomers),Ki,[1],< 1 nM
same,IC50,[2],23 nM
same,IC50,[3],17 nM
same,IC50,[4],32 nM
same,IC50,[5],19 nM
same,IC50,[6],24 nM
same,IC50,[7],25 nM
same,IC50,[8],3.2 nM
same,Ki,[9],< 0.1 nM
same,Ki,[10],< 0.3 nM
same,IC50,[11],11 nM
CC(C)CN(C[C@@H](O)[C@H](Cc1ccccc1)NC(=O)O[C@H]1CO[C@H]2OCC[C@H]21)S(=O)(=O)c1ccc2c(c1)C(=CNCc1ccccc1)C(=O)N2 (mixture of isomers),Ki,[1],< 1 nM
same,IC50,[2],35 nM
same,IC50,[3],20 nM
same,IC50,[4],30 nM
same,IC50,[5],13 nM
same,IC50,[6],18 nM
same,IC50,[7],20 nM
same,IC50,[8],4.1 nM
same,Ki,[9],< 0.1 nM
same,Ki,[10],< 0.3 nM
same,IC50,[11],14 nM
